Measured values from ChEMBL document CHEMBL3877263, “Synthesis and in vitro characterization of novel fluorinated derivatives of the translocator protein 18 kDa ligand CfO-DPA-714” (Eur J Med Chem, 2017).

What was measured:
[1] = n-Octanol-buffer partition coefficient, log D of the compound at pH 7.4 by HPLC method; assay type: physicochemical
Translocator protein = Translocator protein (Rattus norvegicus, UniProt P16257); experiment: Displacement of [3H]PK11195 from TSPO in rat heart membranes after 15 mins by scintillation counting method; assay type: cell membranes, Membrane
Translocator protein, sequence (P16257 whole entry, looked up): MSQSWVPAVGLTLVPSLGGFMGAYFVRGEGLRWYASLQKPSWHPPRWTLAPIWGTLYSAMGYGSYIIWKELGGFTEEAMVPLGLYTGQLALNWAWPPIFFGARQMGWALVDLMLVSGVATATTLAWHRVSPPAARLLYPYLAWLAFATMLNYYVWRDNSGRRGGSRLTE

[2] = Intrinsic clearance in CD1 mouse hepatic microsomes assessed per mg protein up to 30 mins in presence of NADPH by UPLC-MS method; assay type: ADME; conditions: liver microsomes, read-out: CLH
Outline: (§1)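 Hepatic microsomes (male CD1 mouse, male Sprague-Dawley rat, or pooled human) at 0.25 mg/mL protein, substrate 0.5 µM, 1 mM NADPH; samples at 0, 5, 10, 20, 30 min, quenched with 1 volume CH3CN, centrifuged, supernatant by UPLC/HRMS. % remaining vs T0 (analyte/internal standard ratio); k from ln(% stability) vs time; InC = k/protein concentration × 1000.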

[3] = Intrinsic clearance in Sprague-Dawley rat hepatic microsomes assessed per mg protein up to 30 mins in presence of NADPH by UPLC-MS method; assay type: ADME; conditions: liver microsomes, read-out: CLH; outline: as §1
[4] = Intrinsic clearance in human hepatic microsomes assessed per mg protein up to 30 mins in presence of NADPH by UPLC-MS method; assay type: ADME; conditions: liver microsomes, read-out: CLH; outline: as §1
Rattus norvegicus = organism: Rattus norvegicus; experiment: Displacement of [3H]flunitrazepam from CBR in rat cerebral cortex membranes at 1 uM relative to control; assay type: cell membranes; conditions: Membrane

SMILES	logD [1]	Ki (Translocator protein)	microsomal CLint [2]	microsomal CLint [3]	microsomal CLint [4]	inhibition (Rattus norvegicus)
CCCN(C)C(=O)Cc1c(-c2ccc(CCCF)cc2)nn2c(C)cc(C)nc12	3.65	0.25 nM	781 µL/min/mg	> 1000 µL/min/mg	321 µL/min/mg	0%
Cc1cc(C)n2nc(-c3ccc(CCCF)cc3)c(CC(=O)N3CCCC3)c2n1	3.04	26 nM				0%
Cc1cc(C)n2nc(-c3ccc(CCCF)cc3)c(CC(=O)N(C)Cc3ccccc3)c2n1	3.98	0.3 nM	> 1000 µL/min/mg	> 1000 µL/min/mg	> 1000 µL/min/mg	0%
Cc1cc(C)n2nc(-c3ccc(CCCF)cc3)c(CC(=O)N(C)CCc3ccccc3)c2n1	4.08	1.1 nM	> 1000 µL/min/mg	> 1000 µL/min/mg	> 1000 µL/min/mg	0%
Cc1cc(C)n2nc(-c3ccc(CCCF)cc3)c(CC(=O)N(C)C)c2n1	2.68	15 nM				2%
CCN(CC)C(=O)Cc1c(-c2ccc(CCCF)cc2)nn2c(C)cc(C)nc12	3.51		865 µL/min/mg	> 1000 µL/min/mg	241 µL/min/mg	0%
Cc1cc(C)n2nc(-c3ccc(CCCF)cc3)c(CC(=O)NC3CC3)c2n1	2.69	17 nM				0%
Cc1cc(C)n2nc(-c3ccc(CCCF)cc3)c(CC(=O)N(C)Cc3ccccn3)c2n1	3.16	1.2 nM	947 µL/min/mg	610 µL/min/mg	270 µL/min/mg	0%
Cc1cc(C)n2nc(-c3ccc(CCCF)cc3)c(CC(=O)N3CCCCC3)c2n1	3.56	2.2 nM	931 µL/min/mg	> 1000 µL/min/mg	424 µL/min/mg	0%
Cc1cc(C)n2nc(-c3ccc(CCCF)cc3)c(CC(=O)N3CCNCC3)c2n1	0.87	260 nM				0%
Cc1cc(C)n2nc(-c3ccc(CCCF)cc3)c(CC(=O)N3CCOCC3)c2n1	2.56	27 nM				0%
Cc1cc(C)n2nc(-c3ccc(CCCF)cc3)c(CC(=O)N(C)Cc3cccnc3)c2n1	2.61	2.8 nM	> 1000 µL/min/mg	> 1000 µL/min/mg	862 µL/min/mg	0%
CCCN(CCC)C(=O)Cc1c(-c2ccc(CCCF)cc2)nn2c(C)cc(C)nc12	4.39	0.26 nM	> 1000 µL/min/mg	> 1000 µL/min/mg	> 1000 µL/min/mg	0%
CCN(CC)C(=O)Cc1c(-c2ccc(OCCF)cc2)nn2c(C)cc(C)nc12 [DPA-714]			408 µL/min/mg	> 1000 µL/min/mg	68 µL/min/mg	0%
Cc1cc(C)n2nc(-c3ccc(CCCF)cc3)c(CC(=O)N3CCC3)c2n1	2.73	32 nM				0%
